Data: ChEMBL document CHEMBL2440017, “Discovery of a potent, selective, and orally bioavailable histamine H3 receptor antagonist SAR110068 for the treatment of sleep-wake disorders” (Bioorg Med Chem Lett, 2013)
Active and inactive are the calls of the source. The rule behind the calls is not given here.

Tests used:
[1] = target: Histamine receptor H3 (Macaca mulatta, UniProt Q865E1); experiment: Displacement of [3H]N-alpha-methylhistamine from rhesus monkey histamine H3 receptor expressed in CHO cells; type: cell-based
Histamine receptor H3, sequence (Q865E1 whole entry): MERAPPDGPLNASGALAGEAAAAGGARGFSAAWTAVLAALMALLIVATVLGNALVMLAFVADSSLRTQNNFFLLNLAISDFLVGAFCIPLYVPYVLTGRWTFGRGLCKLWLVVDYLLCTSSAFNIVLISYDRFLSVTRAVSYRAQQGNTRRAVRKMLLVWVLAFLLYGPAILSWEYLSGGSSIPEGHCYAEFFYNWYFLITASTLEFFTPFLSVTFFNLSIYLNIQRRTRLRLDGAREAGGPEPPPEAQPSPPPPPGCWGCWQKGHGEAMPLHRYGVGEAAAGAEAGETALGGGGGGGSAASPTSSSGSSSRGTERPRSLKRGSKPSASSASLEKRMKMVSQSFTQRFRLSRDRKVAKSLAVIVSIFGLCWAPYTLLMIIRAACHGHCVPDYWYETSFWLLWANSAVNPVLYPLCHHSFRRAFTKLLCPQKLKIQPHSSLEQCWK
How it was run: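 Membranes from CHO cells stably expressing rhesus monkey H3 receptor. Competition binding against [3H]N-α-methylhistamine; Ki values are means of three or more determinations.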

[2] = system: Rattus norvegicus; experiment: Awakening activity in rat assessed as decrease in slow wave and REM sleep at 10 mg/kg, po; type: functional, organism-based; set-up: dose 10 mg/kg
[3] = system: Rattus norvegicus; experiment: Awakening activity in rat assessed as increased wakefulness at 10 mg/kg, po; type: functional, organism-based; set-up: dose 10 mg/kg
[4] = system: Rattus norvegicus; experiment: Awakening activity in rat assessed as decrease of theta rhythm at 10 mg/kg, po after 3 to 4 hrs; type: functional, organism-based; set-up: dose 10 mg/kg
[5] = system: Rattus norvegicus; experiment: Awakening activity in rat assessed as increased wakefulness at 10 mg/kg, po after 3 to 4 hrs; type: functional, organism-based; set-up: dose 10 mg/kg
How it was run: (§1)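 Rats given compound orally at 3 or 10 mg/kg, or reference drugs i.p. or p.o. at 10 mg/kg. EEG recorded during the light phase and scored as wakefulness, slow wave sleep and REM sleep. Time-course analysis of the effects.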

[6] = system: Rattus norvegicus; experiment: Awakening activity in rat assessed as increased wakefulness at 10 mg/kg, po after 1 hr; type: functional, organism-based; set-up: dose 10 mg/kg; how it was run: as §1
[7] = system: Rattus norvegicus; experiment: Awakening activity in rat assessed as increased wakefulness at 10 mg/kg, ip after 3 hrs; type: functional, organism-based; set-up: dose 10 mg/kg; how it was run: as §1

SMILES | Ki [1] [nM] | also measured
CC(=O)N1CCCC1C(=O)Nc1ccc(N2CCC(N3CCCC3C)C2)cc1 (mixture of isomers) | 14.1 | 
Cc1cc(N2CC[C@H](N3CCC[C@@H]3C)C2)ccc1NC(=O)C1C(C)(C)C1(C)C | 0.55 | 
Cc1cc(N2CCC(N3CCCC3C)C2)ccc1NC(=O)C1CCCO1 (mixture of isomers) | 7.34 | 
Cc1cc(N2CC[C@H](N3CCC[C@@H]3C)C2)ccc1NC(=O)CC1CCCC1 | 0.85 | 
Cc1cc(N2CC[C@@H](N3CCC[C@@H]3C)C2)ccc1NC(=O)C1CCOCC1 (racemic) | 3.9 | 
CC1CCCN1C1CCN(c2ccc(NC(=O)C3CC4CCC3C4)cc2)C1 (configuration not stated) | 15.7 | 
S=C(NC1CCCCC1)N1CCC(c2cnc[nH]2)CC1 |  | Activity [2]: Active; Activity [3]: Active
CC(=O)N1CCCC1C(=O)Nc1ccc(N2CCC(N3CCCC3C)C2)cc1C (mixture of isomers) | 57.7 | 
Cc1cc(NC(=O)C2CC3CCC2C3)ccc1N1CCC(N2CCCC2C)C1 (mixture of isomers) | 130 | 
Cc1cc(N2CC[C@H](N3CCC[C@@H]3C)C2)ccc1NC(=O)C1CC2CCC1C2 (some centres not stated) | 0.55 | 
Cc1cc(N2CCC(N3CCCC3C)C2)ccc1NC(=O)C1CC2CCC1C2 (mixture of isomers) | 19.9 | 
Cc1cc(N2CC[C@H](N3CCC[C@@H]3C)C2)ccc1NC(=O)C1CCCCC1 | 0.39 | 
C[C@@H]1CCCN1CCc1cc2cc(-c3ccc(C#N)cc3)ccc2o1 |  | Activity [4]: Active; Activity [5]: Active
CC(=O)N1CCCC1C(=O)Nc1ccc(N2CCC(N3CCCC3C)C2)c(C)c1 (mixture of isomers) | 44.9 | 
Cc1cc(NC(=O)C2CCCO2)ccc1N1CCC(N2CCCC2C)C1 (mixture of isomers) | 17 | 
CNC(=O)c1ccc(Oc2ccc3c(c2)CCN(C2CCC2)CC3)nc1 |  | Activity [6]: Active
O=C(c1ccc(OCCCc2c[nH]cn2)cc1)C1CC1 |  | Activity [7]: Active
Cc1cc(N2CCC(N3CCCC3C)C2)ccc1NC(=O)C1CCCCC1 (mixture of isomers) | 9 | 
Cc1cc(N2CC[C@H](N3CCC[C@@H]3C)C2)ccc1NC(=O)C1CCCO1 (some centres not stated) | 7.33 | 
CC1CCCN1C1CCN(c2ccc(NC(=O)C3CCCO3)cc2)C1 (mixture of isomers) | 8.7 | 
